Source: article PMC4539249 (ACS infectious diseases, 2015)
pEC50, pIC50: −log10 of the molar value. Read-outs that look alike come from different tables or passages of the source.

Columns and labels:
[1] = tested on: T. brucei bloodstream form (BSF) parasites; experiment: T. brucei growth inhibition; assay type: cell-based, Trypanosoma brucei brucei Lister 427; details: Trypanosoma brucei, read-out: T. brucei EC50
[2] = tested on: T. brucei brucei Lister 427; experiment: T. brucei brucei Lister 427 mouse model of infection; assay type: in vivo, BALB/C mice; details: treated mice, i.p. for 4 days (8 at 3 and 10 mg/kg)
[3] = tested on: AT-rich DNA dodecamer duplex; details: DSC, shift on inhibitor binding; cited from earlier work
in vitro [4] = details: human
in vitro [5] = details: human; remark: listed apart in the source
[6] = treatment of the second or neurological phase of HAT; no reference given; cited from earlier work
[7] = molecular target: T. brucei farnesyl diphosphate synthase (TbFPPS) (Trypanosoma brucei, UniProt Q57WF1); experiment: TbFPPS inhibition, coupled colorimetric assay; assay type: biochemical; details: read-out: TbFPPS IC50; duplicate ± SD; highest inhibitor concentration 316 μM
human FPPS = molecular target: T1, human FPPS (Homo sapiens, UniProt P14324); experiment: Human FPPS inhibition; assay type: biochemical; details: read-out: IC50 against human FPPS
T1 sequence (P14324 1-419): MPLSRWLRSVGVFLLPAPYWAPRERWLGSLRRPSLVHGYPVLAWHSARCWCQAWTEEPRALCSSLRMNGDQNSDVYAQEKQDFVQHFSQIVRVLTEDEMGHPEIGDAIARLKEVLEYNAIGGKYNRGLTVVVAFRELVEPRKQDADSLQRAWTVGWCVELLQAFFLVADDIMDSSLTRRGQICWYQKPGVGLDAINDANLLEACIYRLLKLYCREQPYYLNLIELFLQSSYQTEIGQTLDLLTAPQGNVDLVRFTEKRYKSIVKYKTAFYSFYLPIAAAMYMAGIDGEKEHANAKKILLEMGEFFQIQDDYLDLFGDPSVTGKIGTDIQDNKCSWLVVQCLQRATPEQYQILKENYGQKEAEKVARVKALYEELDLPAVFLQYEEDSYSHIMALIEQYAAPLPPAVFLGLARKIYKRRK

[8] = tested on: T. brucei k-DNA and nuclear DNA replication; experiment: Visualization of DNA replication; assay type: cell-based, Trypanosoma brucei; details: EdU click chemistry, 72 h treatment
Method in brief: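 Bloodstream-form trypanosomes, after 72 h exposure to test compound (DMSO vehicle as control), were pulsed 16 h with EdU, washed in PBS, fixed in cold 100% ethanol and dried. EdU was detected by Cu(I)-catalysed click labelling with Alexa Fluor 488 azide ([…]), and the cells were counterstained with 10 μg/ml DAPI. Nuclear and k-DNA signals were assessed by fluorescence microscopy.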

In the case of N=C(N)c1ccc(OCCCCCOc2ccc(C(=N)N)cc2)cc1 [compound 2, pentamidine], the pEC50 ([1]; 72 h) was 8.26, the pEC50 [1] was 8.30 and the parasitemia [2] was “no parasitemia observed”. The ΔTm [3] was 2.7 °C, the CC50 at 72 h (in vitro [4]) was less than 400 nM and the CC50 at 72 h (in vitro [5]) was less than 400 nM.
In the case of Nc1nc(N)nc(Nc2ccc([As]3SCC(CO)S3)cc2)n1 (stereo not shown) [compound 3, melarsoprol], the lethal in patients [6] is listed as 5-10%.
N=C(N)c1ccc(-c2ccc(-c3ccc(C(=N)N)cc3)o2)cc1 [compound 6] showed a pIC50 [7] of roughly 4.30 and a pIC50 (human FPPS) of roughly 4.30.
For CC[n+]1c(-c2ccccc2)c2cc(N)ccc2c2ccc(N)cc21 [ethidium bromide], the “k-DNA replication in T. brucei” value [8] was “completely blocked”.
